Laboratory results as given in ChEMBL document CHEMBL4732146, “Nitric oxide-donating and reactive oxygen species-responsive prochelators based on 8-hydroxyquinoline as anticancer agents” (Eur J Med Chem, 2021).
The source made the active and inactive calls. The rule behind the calls is not given here.

How the values were obtained:
[1] = Metal chelating activity assessed as compound-Fe3+ complex formation measured after 40 mins by calcein dye based fluorescence assay; settings: dose 10-50 µM
Procedure, shortened: (§1)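 Calcein (10 µM) in 50 mM HEPES was quenched by 10 µM CuCl₂ (or FeCl₃ for the Fe³⁺ arm). Chelator was added from DMSO stock to a final 10 or 50 µM and incubated 40 min at room temperature. Recovery rate was calculated from fluorescence (λex 485 / λem 520 nm); n = 3.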

PANC-1 [2] = test: Cytotoxicity against human PANC-1 cells assessed as reduction in cell viability at 10 uM measured after 48 hrs by MTT assay; assay type: functional, cell-based
Procedure, shortened: (§2)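 MTT assay with 48 h compound exposure at 10 or 20 µM. Cells seeded 6 × 10⁴ per well and grown 24 h beforehand. MTT 4 h, DMSO solubilisation, A490 read. Percent cell death given as mean ± SD, n = 3.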

[3] = Metal chelating activity assessed as compound-Cu2+ complex formation measured after 40 mins by calcein dye based fluorescence assay; settings: dose 10-50 µM; procedure, shortened: as §1
A549 = test: Cytotoxicity against human A549 cells assessed as reduction in cell viability at 10 to 20 uM measured after 48 hrs by MTT assay; assay type: functional, cell-based; settings: dose 10-20 µM
HeLa = test: Cytotoxicity against human HeLa cells assessed as reduction in cell viability at 10 to 20 uM measured after 48 hrs by MTT assay; assay type: functional, cell-based; settings: dose 10-20 µM
HepG2 = test: Cytotoxicity against human HepG2 cells assessed as reduction in cell viability at 10 to 20 uM measured after 48 hrs by MTT assay; assay type: functional, cell-based; settings: dose 10-20 µM; procedure, shortened: as §2
PANC-1 [4] = test: Cytotoxicity against human PANC-1 cells assessed as reduction in cell viability at 20 uM measured after 48 hrs by MTT assay relative to control; assay type: functional; procedure, shortened: as §2
MCF7 = test: Cytotoxicity against human MCF7 cells assessed as reduction in cell viability at 10 to 20 uM measured after 48 hrs by MTT assay; assay type: functional, cell-based; settings: dose 10-20 µM; procedure, shortened: as §2
[5] = Stability of compound in pH 7.4 PBS buffer measured after 5 to 24 hrs by RP-HPLC analysis; assay type: physicochemical; settings: time 5-24 hrs
Procedure, shortened: (§3)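 Compound (1 µM) stirred at 37 °C either in PBS (pH 5.0, 7.4 or 10.0) containing 5% DMSO or in DMEM with 10% FBS. Aliquots were analysed by RP-HPLC (0.1% TFA water/methanol gradient, 256 nm) for remaining intact compound, up to 24 h.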

[6] = Stability of compound in DMEM with 10% fetal bovine serum measured after 5 to 24 hrs by RP-HPLC analysis; assay type: cell-free; settings: time 5-24 hrs; procedure, shortened: as §3
PANC-1 [7] = test: Cytotoxicity against human PANC-1 cells assessed as reduction in cell viability measured after 48 hrs in presence of CuCl2 by MTT assay; assay type: functional, cell-based; settings: PANC-1, 48 h
Procedure, shortened: (§4)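 Cells seeded 6 × 10⁴ per well, cultured 24 h at 37 °C under 5% CO₂, then exposed to compound for 48 h, with or without 50 µM CuCl₂ or FeCl₃ co-incubation. MTT added for 4 h at 37 °C, formazan dissolved in DMSO, A490 read. IC50 reported as mean (SD), n = 3.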

PANC-1 [8] = test: Cytotoxicity against human PANC-1 cells assessed as reduction in cell viability measured after 48 hrs in presence of FeCl3 by MTT assay; assay type: functional, cell-based; settings: PANC-1, 48 h; procedure, shortened: as §4
SW1990 [9] = test: Cytotoxicity against human SW1990 cells assessed as reduction in cell viability measured after 48 hrs by MTT assay; assay type: functional, cell-based; settings: SW1990, 48 h; procedure, shortened: as §4
[10] = Cytotoxicity against human H6C7 cells assessed as reduction in cell viability measured after 48 hrs by MTT assay; assay type: cell-based; settings: H6C7, 48 h; procedure, shortened: as §4
[11] = Stability of compound in pH 10 PBS buffer measured after 5 to 24 hrs by RP-HPLC analysis; assay type: physicochemical; settings: time 5-24 hrs; procedure, shortened: as §3
[12] = Cytotoxicity against human RWPE2 cells assessed as reduction in cell viability measured after 48 hrs by MTT assay; assay type: cell-based; settings: RWPE2, 48 h; procedure, shortened: as §4
[13] = Stability of compound in pH 5 PBS buffer measured after 5 to 24 hrs by RP-HPLC analysis; assay type: physicochemical; settings: time 5-24 hrs; procedure, shortened: as §3
SW1990 [14] = test: Cytotoxicity against human SW1990 cells assessed as reduction in cell viability measured after 48 hrs in presence of FeCl3 by MTT assay; assay type: functional, cell-based; settings: SW1990, 48 h; procedure, shortened: as §4
PANC-1 [15] = test: Cytotoxicity against human PANC-1 cells assessed as reduction in cell viability measured after 48 hrs by MTT assay; assay type: functional, cell-based; settings: PANC-1, 48 h; procedure, shortened: as §4
SW1990 [16] = test: Cytotoxicity against human SW1990 cells assessed as reduction in cell viability measured after 48 hrs in presence of CuCl2 by MTT assay; assay type: functional, cell-based; settings: SW1990, 48 h; procedure, shortened: as §4

Compound | Activity [1] | Activity (PANC-1 [2]) | Activity [3] | Activity (A549) | Activity (HeLa) | Activity (HepG2) | Activity (PANC-1 [4]) | Activity (MCF7) | Stabilty [5] | Stability [6] | IC50 (PANC-1 [7]) | IC50 (PANC-1 [8]) | IC50 (SW1990 [9]) | IC50 [10] | Stabilty [11] | IC50 [12] | Stabilty [13] | IC50 (SW1990 [14]) | IC50 (PANC-1 [15]) | IC50 (SW1990 [16])
O=C(/C=C/c1ccc2cccc(O)c2n1)NCCOc1no[n+]([O-])c1S(=O)(=O)c1ccccc1 | Dose-dependent effect | Active | Dose-dependent effect | Active | Active | Active | Active | Active | – | – | – | – | – | – | – | – | – | – | – | –
O=C(/C=C\c1ccc2cccc(O)c2n1)N1CCN(CCOc2no[n+]([O-])c2S(=O)(=O)c2ccccc2)CC1 | Dose-dependent effect | Active | Dose-dependent effect | Active | Active | Active | Active | Active | – | – | – | – | – | – | – | – | – | – | – | –
O=C(NCCOc1no[n+]([O-])c1S(=O)(=O)c1ccccc1)c1ccc2cccc(O)c2n1 | Dose-dependent effect | Active | Dose-dependent effect | Active | Active | Active | Active | Active | – | – | – | – | – | – | – | – | – | – | – | –
CC1(C)OB(c2ccc(COc3cccc4ccc(C(=O)N5CCC(Oc6no[n+]([O-])c6S(=O)(=O)c6ccccc6)CC5)nc34)cc2)OC1(C)C | – | – | – | – | – | – | – | – | Stable | Stable | 3.47 µM | 38.2 µM | 12.1 µM | 34.2 µM | Stable | 28.6 µM | Stable | 34.2 µM | 13.2 µM | 2.88 µM
CC1(C)OB(c2ccc(COc3cccc4ccc(C(=O)NCCCOc5no[n+]([O-])c5S(=O)(=O)c5ccccc5)nc34)cc2)OC1(C)C | – | – | – | – | – | – | – | – | Stable | Stable | 4.89 µM | 25.3 µM | 15.7 µM | 40.4 µM | Stable | 39.8 µM | Stable | 20.8 µM | 17.1 µM | 3.2 µM
O=C(c1ccc2cccc(OCc3ccc(B(O)O)cc3)c2n1)N1CCC(Oc2no[n+]([O-])c2S(=O)(=O)c2ccccc2)CC1 | – | – | – | – | – | – | – | – | Stable | Stable | 2.69 µM | 20.5 µM | 12.9 µM | > 50 µM | Stable | 30.1 µM | Stable | 18.7 µM | 16.6 µM | 3.05 µM
